Compound activity as filed in PubChem.
Xi reactivation = activators of inactive X chromosome reactivation, primary screen, imaging, XiGFP fibroblasts, GFP high-content imaging, set 2 | XiGFP mouse fibroblasts, % GFP-positive cells imaging, 3 d; cells co-treated with 5-aza-dC sensitizer; scaled so ellipticine positive control = 100% | activation, % at 7.58 µM | 360,000 tested, 0.055% active;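 active means mean normalized replicate activation at least 10% and every replicate at or above 10%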;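 further: 0% = median of on-plate neutral control wells and 100% = ellipticine 6 µM median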
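System: SV40-immortalized XiGFP fibroblast cells, line 68-5-11 / Incubation: 3-day compound exposure, then 15 min fixation at room temperature / Compound: single concentration per compound, delivered by pin transfer / Buffer or medium: DMEM plus 5-aza-dC sensitizer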
Ecoli rRNA inh = reduced GFP signal of wild-type E. coli, primary screen, bacterial rRNA inhibitor project, GFP/RFP fluorescence, OD600, single point; E. coli WT GFP vs humanized-ribosome RFP mutants, 24 h; active compounds read low; DMSO median 0, no signal -100; GFP signal change (wild-type ribosome), % (concentration not given with the values); 350,000 tested, 1.6% active; AID 720706, 2013;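 active means significant combined selectivity score with lowered wild-type GFP, culture density cut under 30%, mutant RFP and density less affected; inactive means any of these conditions unmet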
PvdQ inh = P. aeruginosa PvdQ acylase inhibitors, primary screen, biochemical, fluorescence, plate reader and imaging, single point; PvdQ acylase [Pseudomonas aeruginosa LESB58]; purified PvdQ acylase; inhibition, % at 10 µM; 340,000 tested, 0.063% active; AID 488965, 2010; in the data active means inhibition above about 30%, passing the limit was not always enough;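 further: 0% = vehicle neutral wells and 100% = reference inhibitor wells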
dFosB act-1 = activators of delta FosB homodimer, primary screen, biochemical, fluorescence polarization, TAMRA-CDK5 oligo, single point; 340,000 tested, 0.99% active; Protein FosB (Mus musculus), P13346; purified delta FosB; percent of positive-control signal above neutral wells; AID 493131, 2011; activation, % at 25 µM;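 active means mean activation above about 17%, with every replicate also reaching it, limit read from the data, passing the limit was not always enough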
SR-BI DiI inh = inhibitors of SR-BI mediated HDL lipid uptake, primary screen, ldlA[mSR-BI] cells, fluorescence, single point. Scavenger receptor class B member 1 (Mus musculus), Q61009. ldlA[mSR-BI] CHO cells, DiI-HDL uptake fluorescence, 3 h. inhibition, % at 12.5 µM. 320,000 tested, 0.96% active. AID 488896, 2010;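 active means mean replicate inhibition of at least 70% and a set share of replicates each scoring 70 or more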;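 further: 0% = median of neutral control wells and 100% = median of positive control wells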
Target sequence (Q61009 whole entry, looked up): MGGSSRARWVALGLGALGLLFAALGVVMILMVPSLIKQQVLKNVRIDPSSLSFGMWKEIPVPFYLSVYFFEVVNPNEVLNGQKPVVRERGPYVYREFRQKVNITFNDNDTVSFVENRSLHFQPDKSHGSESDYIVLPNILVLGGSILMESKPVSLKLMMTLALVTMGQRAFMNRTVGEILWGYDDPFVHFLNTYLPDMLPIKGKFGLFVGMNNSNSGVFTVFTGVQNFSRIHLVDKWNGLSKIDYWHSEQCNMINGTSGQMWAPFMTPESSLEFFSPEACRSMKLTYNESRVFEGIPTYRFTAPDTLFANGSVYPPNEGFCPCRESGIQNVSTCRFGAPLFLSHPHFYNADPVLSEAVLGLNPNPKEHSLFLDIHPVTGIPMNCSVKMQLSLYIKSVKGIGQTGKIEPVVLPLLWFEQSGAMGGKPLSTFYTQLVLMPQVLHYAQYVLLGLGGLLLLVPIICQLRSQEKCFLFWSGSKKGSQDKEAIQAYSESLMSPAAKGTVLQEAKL
SR-BI DiI-HDL act = activators of SR-BI mediated DiI-HDL uptake, primary screen, ldlA[mSR-BI] CHO cells, DiI fluorescence | 3 h; 100 = double the neutral-control signal | activation, % at 12.5 µM | 320,000 tested, 0.096% active;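 active means mean replicate activation of at least 60% and every replicate at or above 60%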;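 further: 0% = median plate neutral-control signal and 100% = twice that signal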
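Material: SR-BI-overexpressing, LDLR-lacking CHO cells; schedule: compound exposure 3 h, 37 °C; reagent: DiI-labelled HDL at 10 µg/mL final; technique: bottom-read fluorescence, 550/595 nm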
dFosB act-2 = activators of mouse delta FosB DNA binding, confirmation, biochemical, fluorescence polarization, TAMRA-CDK5 oligo, cherry-picked samples | shares compounds with dFosB act-1 | purified delta FosB; normalised: neutral wells 0, positive control 100 | activation, % at 24.9 µM | 2,400 tested, under 10 active;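 active means highest replicate activation at or above 34% and every replicate reaching that threshold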;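 further: higher polarization means more probe DNA bound by delta FosB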
An asterisk follows results filed as active; x = no result shown. An excerpt weighted towards active compounds, which were near 2.6% of everything screened.

SMILES	Xi reactivation	Ecoli rRNA inh	PvdQ inh	dFosB act-1	SR-BI DiI inh	SR-BI DiI-HDL act	dFosB act-2
COc1cccc(C(=O)N(CN2CCCC2=O)c2ccccc2OC)c1	x	x	1	-2	x	x	x
Nc1nc(N)c2nc(-c3ccccc3)c(N)nc2n1	0	x	-5	19*	-7	7	0
COc1cc2ccccc2cc1C(=O)N(CCN(C)C)c1nc2ccc(C)cc2s1	0	-59	1	40*	31	-31	2
CC(C)n1cc(/C=C2/SC(=O)N(CC(=O)Nc3ccc4c(c3)OCO4)C2=O)c2ccccc21	x	x	-7	3	67	-67	x
O=C(CSc1nnc(CNC(=O)c2c(F)cccc2Cl)o1)NCc1ccc2c(c1)OCO2	x	x	-7	-2	-16	16	x
S=C(NCc1ccc2c(c1)OCO2)Nc1ccc(-c2nc3ccccc3[nH]2)cc1	0	-14	0	32*	3	-3	-9
COc1ccc(S(=O)(=O)N(C)C)cc1NC(=O)C1CCN(c2ncnc3sc(C)c(C)c23)CC1	0	-2	-10	47*	60	-60	0
Cc1cc(NC(=O)c2ccc(C)c([N+](=O)[O-])c2)no1	0	-15	-8	-3	20	-20	x
COc1cc2c3nnc(-c4ccccc4)c-3cn(Cc3ccc(F)cc3)c2cc1OC	0	2	-19	22*	-42	42	1
Cc1cccc(NC(=O)c2ccc([N+](=O)[O-])o2)n1	x	x	9	-5	-1	1	x
Cc1ccc(NC(=O)CCC(=O)NNS(=O)(=O)c2ccc(Cl)cc2)cc1C	0	5	-8	6	-2	2	x
O=C(COc1ccc(/C=N/NC(=O)c2cc3ccccc3o2)cc1Br)Nc1ccccc1	x	x	-10	66*	47	-47	4
O=C(NCC[C@H]1CC[C@H](NC(=O)C2CCC2)[C@H](CO)O1)c1ccc(F)cc1	0	3	x	x	x	x	x
N=C(N)SCCN	0	9	-8	0	x	x	x
CC(OC(=O)c1cccc(-n2cnnn2)c1)C(=O)Nc1ccccc1F (stereo not given)	0	0	10	-13	10	-10	x
COc1ccc(NC(=O)N(C)C[C@H]2OCCCC[C@H](C)Oc3ccc(NS(C)(=O)=O)cc3C(=O)N([C@@H](C)CO)C[C@H]2C)cc1	0	2	x	x	x	x	x
O=C(Cn1cnc2ccccc2c1=O)Nc1nnc(SCc2ccc(Cl)cc2)s1	1	3	7	25*	-1	1	-5
CCOC(=O)C1=C(N)Oc2cc(O)ccc2C1c1cccc(Cl)c1 (stereo not given)	0	-6	2	-8	8	-8	x
CC(=O)Nc1ccc(S(=O)(=O)NCC2CCC(C(=O)NCCC3=CCCCC3)CC2)cc1 (stereo not given)	x	7	-10	63*	39	-39	5
CC(C)(C)NC(=O)CC1C[C@H](C(=O)N2CCOCC2)[C@@]2(CCC3CCCC3)c3[nH]c4ccccc4c3CCN2C1=O (stereo not given in full)	2	4	4	-4	13	-13	x
CO[C@H]1CN(C)C(=O)c2cccc(C#N)c2OC[C@@H]2O[C@@H](CC[C@H]2OC)CCN(C)C(=O)[C@@H]1C	0	0	x	x	x	x	x
COc1ccc(-c2nnn(CC(=O)Nc3sc4c(c3C#N)CCCC4)n2)cc1	x	x	11	26*	-9	9	1
COc1ccc(OC)c(-c2csc(N(C)C(=O)c3ccco3)n2)c1	0	10	6	19*	49	-49	8
Cc1c(C(=O)Nc2ccc(F)cc2)cn2c(nc3ccccc32)c1C#N	0	17	-16	33*	1	-1	-1
N#Cc1ccc(C23CC4(C2)[C@H](CN(Cc2ccc(-c5ccccc5)cc2)[C@@H]4c2ccccc2)C3c2ccc(Cl)nc2)cc1 (stereo not given in full)	0	x	-9	17*	-19	19	4
SMILES	Xi reactivation	Ecoli rRNA inh	PvdQ inh	dFosB act-1	SR-BI DiI inh	SR-BI DiI-HDL act	dFosB act-2
CCN(CC)CCN(C(=O)c1ccc2ccccc2c1)c1nc2ccc(OC)cc2s1	0	-19*	-11	26*	12	-12	4
Cc1nc(NC(=O)/C=C/c2ccccc2)sc1C(=O)Nc1ccc(Cl)cc1	x	x	-8	31*	42	-42	0
Cc1cc(C)c2sc(NC(=O)c3ccc(N4C(=O)CCC4=O)cc3)nc2c1	10	8	-19	80*	x	x	7
Cc1cccc(NC(=S)N/N=C/c2ccc(Cl)c([N+](=O)[O-])c2)c1	x	x	-19	20*	0	0	-2
N#CCC(=O)Nc1ccc(C(=O)Nc2cccnc2)cc1	0	10	3	-3	-15	15	x
COc1ccc(-c2cc(C(=O)Nc3cccnc3Cl)no2)cc1OC	0	4	6	-1	x	x	x
C=CCc1cc(Cl)ccc1OCCNCCN1CCOCC1	0	7	-5	-9	-4	4	x
O=[N+]([O-])c1ccc(Oc2ccc(Oc3ccc(C(F)(F)F)cn3)cc2)nc1	1	-3	-7	-6	-4	4	x
Cc1ccc(C)c(Cn2c3ccccc3c3cnn(CC(=O)NCc4ccccn4)c(=O)c32)c1	0	14	-11	21*	26	-26	1
CN([C@@H](Cc1ccc(OS(=O)(=O)c2cccc3cnccc23)cc1)C(=O)N1CCN(c2ccccc2)CC1)S(=O)(=O)c1cccc2cnccc12	x	x	-10	21*	27	-27	2
O=C(N/N=C/c1cccc(O)c1)c1ccc(COc2cccc3cccnc23)cc1	0	3	-5	33*	37	-37	0
Cc1nc(NC(=S)NC(=O)c2cncc(Br)c2)ccc1Br	0	16	-16	21*	7	-7	1
Cc1ccc(-c2cc(C(=O)Nc3cccnc3)[nH]n2)c(O)c1C	x	-30	-17	25*	x	x	3
CSc1ccccc1NC(=O)Nc1cccc(Cl)c1Cl	x	x	-14	26*	30	-30	0
O=C(Cn1cc(C(F)(F)F)cc(Cl)c1=O)NCc1ccc(Cl)cc1Cl	0	4	-13	46*	3	-3	2
Cc1nc2ccc(C(=O)N/N=C/c3ccccc3O)cc2[nH]1	0	-10	-3	-17	68	-68	x
